Published values of several laboratories.
Lines come from different studies, so protocols differ.
Cell line: NCI-H460
Observed: cell growth or viability

| SMILES | technique | concentration | time | measurement | value |
| --- | --- | --- | --- | --- | --- |
| COc1cccc(Oc2ccccc2NC(=O)CNC(=O)c2cccc3ccccc23)c1 | SRB |  | 48 h | GI50 | 295 nM |
| CCCCc1n(Cc2ccc3ccccc3n2)cc[n+]1Cc1ccc2ccccc2n1 | SRB |  |  | TGI | 11600 nM |
| Cc1cc(C)n(C(=S)[S][Au][PH](CCCCCC[PH]([Au][S]C(=S)n2nc(C)cc2C)(c2ccccc2)c2ccccc2)(c2ccccc2)c2ccccc2)n1 | SRB |  |  | GI50 | 638 nM |
| COc1cc(N(C)CCN(C)C)c(NC(=O)C=C(C)C)cc1Nc1nc(Nc2cnn(C)c2)c2sccc2n1 | MTT |  |  | IC50 | 1320 nM |
| c1ccc(-c2n(Cc3ccc4ccccc4c3)cc[n+]2Cc2ccc3ccccc3c2)cc1 | SRB |  |  | TGI | 2870 nM |
| C=C(Cl)C(=O)Nc1cc(Nc2nc(N3CCOCC3)c3sccc3n2)c(OC)cc1N(C)CCN(C)C | MTT |  |  | IC50 | 1840 nM |
| COc1ccc(C(=O)/C=C/c2ccccc2Br)cc1S(N)(=O)=O | SRB |  | 48 h | GI50 | 2000 nM |
| CCc1n(Cc2ccc3ccccc3n2)cc[n+]1Cc1ccc2ccccc2c1 | SRB |  |  | TGI | 10800 nM |
| COc1ccc(C(=O)/C=C/c2ccc3ccccc3c2)cc1S(N)(=O)=O | SRB | 10 µM |  | inhibition | 98% |
| C/C=C/C(=O)Nc1cc(Nc2nc(Nc3cnn(C)c3)c3sccc3n2)c(OC)cc1N(C)CCN(C)C | MTT |  |  | IC50 | > 50000 nM |
| COc1cc(-c2ccc(-c3ccc(C(=N)N)nc3)s2)cc(OC)c1OC | SRB |  |  | GI50 | 2100 nM |
| COc1ccc(C(=O)/C=C/c2ccc(Cl)c(Cl)c2)cc1S(N)(=O)=O | SRB |  | 48 h | GI50 | 2800 nM |
| C=C(Cl)C(=O)Nc1cc(Nc2nc(Nc3cnn(C)c3)c3sccc3n2)c(OC)cc1N1CCN(C)CC1 | MTT |  |  | IC50 | 239 nM |
| Cc1n(Cc2ccc3ccccc3n2)cc[n+]1Cc1ccc2ccccc2c1 | SRB |  |  | TGI | 14400 nM |
| COc1ccc(C(=O)/C=C/c2cccnc2)cc1S(N)(=O)=O | SRB |  | 48 h | GI50 | 9100 nM |
| CN1C[C@H](C(=O)N[C@]2(C)O[C@@]3(O)[C@@H]4CCCN4C(=O)[C@H](Cc4ccccc4)N3C2=O)C[C@@H]2c3cccc4[nH]cc(c34)C[C@H]21 | MTT |  | 72 h | EC50 | 67000 nM |
| COc1ccc(C(=O)/C=C/c2cc3c(cc2Br)OCO3)cc1S(N)(=O)=O | SRB | 10 µM |  | inhibition | 100% |
| C=C(Cl)C(=O)Nc1cc(Nc2nc(N3CCCC3)c3sccc3n2)c(OC)cc1N(C)CCN(C)C | MTT |  |  | IC50 | 6480 nM |
| CS(=O)(=O)CCNCc1ccc(-c2ccc3ncnc(Nc4ccc(OCc5cccc(F)c5)c(Cl)c4)c3c2)o1 | MTT |  | 72 h | EC50 | 32000 nM |
| C=CC(=O)Nc1cc(Nc2nc(N3CCc4sccc4C3)c3cccnc3n2)c(OC)cc1N1CCOCC1 | MTT |  |  | IC50 | > 50000 nM |
| COc1ccc(C(=O)/C=C/c2cccc3ccccc23)cc1S(N)(=O)=O | SRB |  | 48 h | GI50 | 1800 nM |
